According to ChEMBL document CHEMBL1154217, “Antimalarial and cytotoxic depsidones from the fungus Chaetomium brasiliense” (J Nat Prod, 2009):
Converted amounts (≈) assume the structure as drawn. The source made the active and inactive calls. No cut-off for these calls is given here.

Assays:
[1] = tested on: NCI-H187; assay: Cytotoxicity against human NCI-H187 cells by SRB assay; type: functional, cell-based
[2] = tested on: Candida albicans; assay: Antifungal activity against Candida albicans at > 50 ug/mL by XTT assay; type: functional, organism-based
Method in brief: (§1)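 Clinical isolate of Candida albicans tested by an assay modified from the soluble formazan (XTT) method. Viable cells were quantified from XTT formazan absorbance at 450 nm. Amphotericin B served as the reference substance.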

[3] = tested on: Mycobacterium tuberculosis; assay: Antimycobacterial activity against Mycobacterium tuberculosis H37Ra at > 50 ug/mL after 4 days by almar blue assay; type: functional, organism-based
Method in brief: (§2)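 M. tuberculosis H37Ra was tested by microplate Alamar Blue assay (MABA), with isoniazid and kanamycin sulfate as reference drugs.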

[4] = Cytotoxicity against human KKU-M213 cells by MTT assay; type: functional, cell-based
[5] = tested on: Plasmodium falciparum; assay: Antimalarial activity against multi drug-resistant Plasmodium falciparum K1 assessed as [3H]hypoxanthine uptake at > 50 ug/mL after 18 hrs by microculture radioisotope technique; type: functional, organism-based
Method in brief: (§3)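 Multidrug-resistant P. falciparum K1 was cultured by the Trager and Jensen method and tested in vitro by microculture radioisotope technique. Growth was read as [³H]-hypoxanthine uptake, and IC50 was taken as the concentration giving 50% reduction in parasite growth. Artemisinin served as the reference standard.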

[6] = tested on: KB; assay: Cytotoxicity against human KB cells by SRB assay; type: functional, cell-based
[7] = Cytotoxicity against human KKU-M139 cells by MTT assay; type: functional, cell-based
[8] = Cytotoxicity against human KKU-M214 cells by MTT assay; type: functional, cell-based
[9] = Cytotoxicity against human KKU-M156 cells by MTT assay; type: functional, cell-based
[10] = Cytotoxicity against human KKU100 cells by MTT assay; type: functional, cell-based
[11] = Cytotoxicity against human BC1 cells by SRB assay; type: functional, cell-based
[12] = tested on: Candida albicans; assay: Antifungal activity against Candida albicans by XTT assay; type: functional, organism-based; method in brief: as §1
[13] = tested on: Plasmodium falciparum; assay: Antimalarial activity against multi drug-resistant Plasmodium falciparum K1 assessed as [3H]hypoxanthine uptake after 18 hrs by microculture radioisotope technique; type: functional, organism-based; method in brief: as §3
[14] = tested on: Mycobacterium tuberculosis; assay: Antimycobacterial activity against Mycobacterium tuberculosis H37Ra after 4 days by almar blue assay; type: functional; conditions: 96 h; method in brief: as §2
[15] = tested on: KB; assay: Cytotoxicity against human KB cells at > 50 ug/mL by SRB assay; type: functional, cell-based
[16] = tested on: BC1; assay: Cytotoxicity against human BC1 cells at > 50 ug/mL by SRB assay; type: functional, cell-based

SMILES: Cc1cc(O)c(C=O)c2c1C(=O)Oc1c(O)c3c(c(C)c1O2)C(=O)CC(C)(C)O3 [MOLLICELLIN N]
- IC50 [1]: 13.5 µg/mL (≈ 33.9 µM)
- Activity [2]: inactive
- Activity [3]: inactive
- IC50 [4]: 3 µg/mL (≈ 7.53 µM)
- Activity [5]: inactive
- IC50 [6]: 25.9 µg/mL (≈ 65 µM)
- IC50 [7]: 4.34 µg/mL (≈ 10.9 µM)
- IC50 [8]: 5.05 µg/mL (≈ 12.7 µM)
- IC50 [9]: 2.9 µg/mL (≈ 7.28 µM)
- IC50 [10]: 6.46 µg/mL (≈ 16.2 µM)

SMILES: Cc1c2ccncc2c(C)c2c1[nH]c1ccccc12 [ELLIPTECINE]
- IC50 [4]: 0.3 µg/mL (≈ 1.22 µM)
- IC50 [7]: 1.21 µg/mL (≈ 4.91 µM)
- IC50 [8]: 0.21 µg/mL (≈ 0.853 µM)
- IC50 [11]: 0.26 µg/mL (≈ 1.06 µM)
- IC50 [9]: 2.02 µg/mL (≈ 8.2 µM)
- IC50 [10]: 7.11 µg/mL (≈ 28.9 µM)

SMILES: COc1c(O)c2c(c(C)c1C(=O)C=C(C)C)Oc1c(C=O)c(O)c(Cl)c(C)c1C(=O)O2 [MOLLICELLIN E]
- IC50 [1]: 1 µg/mL (≈ 2.24 µM)
- IC50 [12]: 39.7 µg/mL (≈ 88.8 µM)
- Activity [3]: inactive
- IC50 [4]: 4.44 µg/mL (≈ 9.94 µM)
- IC50 [7]: 5.03 µg/mL (≈ 11.3 µM)
- IC50 [13]: 3.2 µg/mL (≈ 7.16 µM)
- IC50 [8]: 7.81 µg/mL (≈ 17.5 µM)
- IC50 [9]: 5.22 µg/mL (≈ 11.7 µM)
- IC50 [10]: 4.83 µg/mL (≈ 10.8 µM)

SMILES: NC[C@H]1O[C@H](O[C@H]2[C@H](O)[C@@H](O[C@H]3O[C@H](CO)[C@@H](O)[C@H](N)[C@H]3O)[C@H](N)C[C@@H]2N)[C@H](O)[C@@H](O)[C@@H]1O.O=S(=O)(O)O [KANAMYCIN SULFATE]
- MIC [14]: 2.5 µg/mL

SMILES: Cc1c2c(c(O)c3c1C(=O)CC(C)(C)O3)OC(=O)c1c(C)c(Cl)c(O)c(C=O)c1O2 [MOLLICELLIN F]
- IC50 [1]: 13.1 µg/mL (≈ 30.3 µM)
- Activity [3]: inactive
- IC50 [4]: 4.98 µg/mL (≈ 11.5 µM)
- Activity [5]: inactive
- IC50 [6]: 37.9 µg/mL (≈ 87.6 µM)
- IC50 [7]: 5.21 µg/mL (≈ 12 µM)
- IC50 [8]: 4.4 µg/mL (≈ 10.2 µM)
- IC50 [9]: 5.36 µg/mL (≈ 12.4 µM)
- IC50 [10]: 5.21 µg/mL (≈ 12 µM)

SMILES: CC(C)=CC(=O)c1c(O)cc2c(c1C)OC(=O)c1c(C)cc(O)c(C=O)c1O2 [MOLLICELLINE K]
- IC50 [1]: 0.35 µg/mL (≈ 0.915 µM)
- IC50 [12]: 1.2 µg/mL (≈ 3.14 µM)
- IC50 [6]: 1.9 µg/mL (≈ 4.97 µM)
- MIC [14]: 12.5 µg/mL (≈ 32.7 µM)
- IC50 [7]: 13.9 µg/mL (≈ 36.5 µM)
- IC50 [13]: 1.2 µg/mL (≈ 3.14 µM)
- IC50 [8]: 4.92 µg/mL (≈ 12.9 µM)
- IC50 [11]: 6.8 µg/mL (≈ 17.8 µM)
- IC50 [9]: 6.65 µg/mL (≈ 17.4 µM)
- IC50 [10]: 4.46 µg/mL (≈ 11.7 µM)

SMILES: Cc1c2c(cc3c1C(=O)CC(C)(C)O3)Oc1c(C=O)c(O)c(Cl)c(C)c1C(=O)O2 [MOLLICELLIN M]
- IC50 [1]: 0.68 µg/mL (≈ 1.63 µM)
- Activity [15]: inactive
- Activity [2]: inactive
- Activity [3]: inactive
- IC50 [13]: 2.9 µg/mL (≈ 6.96 µM)
- Activity [16]: inactive
- IC50 [10]: 6.28 µg/mL (≈ 15.1 µM)

SMILES: COc1cc2c(c(C)c1C(=O)C=C(C)C)OC(=O)c1c(C)cc(O)c(C=O)c1O2 [MOLLICELLIN L]
- IC50 [1]: 9.5 µg/mL (≈ 24 µM)
- Activity [2]: inactive
- Activity [3]: inactive
- IC50 [4]: 13.2 µg/mL (≈ 33.3 µM)
- IC50 [6]: 33.9 µg/mL (≈ 85.5 µM)
- IC50 [7]: 8.55 µg/mL (≈ 21.6 µM)
- IC50 [13]: 3.4 µg/mL (≈ 8.58 µM)
- IC50 [8]: 4.51 µg/mL (≈ 11.4 µM)
- IC50 [9]: 6.04 µg/mL (≈ 15.2 µM)

SMILES: COc1c(O)c2c(c(C)c1C(=O)C=C(C)C)Oc1c(C=O)c(O)cc(C)c1C(=O)O2 [MOLLICELLIN C]
- IC50 [1]: 3.1 µg/mL (≈ 7.52 µM)
- IC50 [12]: 49.9 µg/mL (≈ 121 µM)
- Activity [3]: inactive
- IC50 [4]: 3.2 µg/mL (≈ 7.76 µM)
- IC50 [6]: 46.3 µg/mL (≈ 112 µM)
- IC50 [7]: 2.51 µg/mL (≈ 6.09 µM)
- IC50 [13]: 9.1 µg/mL (≈ 22.1 µM)
- IC50 [8]: 3.35 µg/mL (≈ 8.12 µM)
- Activity [16]: inactive
- IC50 [9]: 4.18 µg/mL (≈ 10.1 µM)
- IC50 [10]: 5.12 µg/mL (≈ 12.4 µM)

SMILES: C[C@@H]1CC[C@H]2[C@@H](C)C(=O)O[C@@H]3O[C@@]4(C)CC[C@@H]1[C@]32OO4 [ARTEMISININ]
- IC50 [13]: 0.001 µg/mL (≈ 0.00354 µM)

SMILES: NNC(=O)c1ccncc1 [ISONIAZID]
- MIC [14]: 0.05 µg/mL (≈ 0.365 µM)

SMILES: C[C@@H]1[C@H](O)[C@@H](C)/C=C/C=C/C=C/C=C/C=C/C=C/C=C/[C@H](O[C@@H]2O[C@H](C)[C@@H](O)[C@H](N)[C@@H]2O)C[C@@H]2O[C@](O)(C[C@@H](O)C[C@@H](O)[C@H](O)CC[C@@H](O)C[C@@H](O)CC(=O)O[C@H]1C)C[C@H](O)[C@H]2C(=O)O [AMPHOTERICIN B]
- IC50 [12]: 0.034 µg/mL (≈ 0.0368 µM)

SMILES: CC(C)=CCc1c(O)cc2c(c1C)OC(=O)c1c(C)c(Cl)c(O)c(C=O)c1O2 [MOLLICELLIN J]
- IC50 [1]: 23.3 µg/mL (≈ 57.8 µM)
- Activity [3]: inactive
- IC50 [6]: 29.1 µg/mL (≈ 72.2 µM)
- IC50 [13]: 4.9 µg/mL (≈ 12.2 µM)

SMILES: Cc1cc(O)c(C=O)c2c1C(=O)Oc1c(cc3c(c1C)C(=O)CC(C)(C)O3)O2 [MOLLICELLIN B]
- IC50 [1]: 14.7 µg/mL (≈ 38.4 µM)
- Activity [2]: inactive
- Activity [3]: inactive
- IC50 [4]: 6.94 µg/mL (≈ 18.2 µM)
- IC50 [6]: 37.1 µg/mL (≈ 97 µM)
- IC50 [7]: 11.7 µg/mL (≈ 30.5 µM)
- IC50 [13]: 4.7 µg/mL (≈ 12.3 µM)
- IC50 [8]: 4.5 µg/mL (≈ 11.8 µM)
- IC50 [9]: 15.7 µg/mL (≈ 41 µM)
- IC50 [10]: 4.63 µg/mL (≈ 12.1 µM)

SMILES: CC(C)=CCc1c(O)cc2c(c1C)OC(=O)c1c(C)cc(O)c(C=O)c1O2 [MOLLICELLIN H]
- IC50 [1]: 3.9 µg/mL (≈ 10.6 µM)
- Activity [3]: inactive
- IC50 [6]: 16.6 µg/mL (≈ 45.1 µM)
